According to ChEMBL document CHEMBL1158886, “Melophlins C-O, thirteen novel tetramic acids from the marine sponge Melophlus sarassinorum” (J Nat Prod, 2003):
In brackets after ≈: the same amount, converted by molar mass. Activity calls are given as the source filed them. The rule behind the calls is not given here.

What was measured:
TF-1 = assay: Cytotoxicity against human TF1 cells; type: functional, cell-based
HeLa = assay: Cytotoxicity against human HeLa cells; type: functional, cell-based
Artemia salina = assay: Toxicity against Artemia salina; type: organism-based
Staphylococcus aureus = assay: Antimicrobial activity against Staphylococcus aureus ATCC 25923 at 5 and 10 ug after 24 hrs by agar diffusion method; type: functional, organism-based
Summary of the method: (§1)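 Paper disks (5 mm) loaded with 5 or 10 µg of compound in MeOH, set on LB agar plates seeded with the test bacterium. Incubated 24 h at 37 °C, then inhibition zone diameters recorded. Disks carrying solvent only served as controls.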

Bacillus subtilis = assay: Antimicrobial activity against Bacillus subtilis 168 at 5 and 10 ug after 24 hrs by agar diffusion method; type: functional, organism-based; summary of the method: as §1
Candida albicans = assay: Antimicrobial activity against Candida albicans at 5 and 10 ug after 24 hrs by agar diffusion method; type: functional, organism-based
Summary of the method: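 Disks (5 mm) carrying 5 or 10 µg of compound in MeOH were placed on YPD agar plates inoculated with C. albicans. Inhibition zones were read after 24 h at 27 °C. Solvent-only disks served as controls.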

SMILES | Activity (TF-1) | Activity (HeLa) | IC50 (Artemia salina) | Activity (Staphylococcus aureus) | Activity (Bacillus subtilis) | Activity (Candida albicans)
CCCCCCCCCCC/C(O)=C1\C(=O)C(C)N(C)C1=O (configuration not stated) | inactive | inactive | – | – | – | –
CCC(C)CCCCCCCCCC/C(O)=C1\C(=O)CN(C)C1=O (configuration not stated) [MELOPHLIN I] | inactive | inactive | 52.6 µg/mL (≈ 156 µM) | – | – | –
CCC(C)CCCCCCCC/C(O)=C1\C(=O)C(C)N(C)C1=O (configuration not stated) | inactive | inactive | – | – | – | –
CC(C)CCCCCCCCC/C(O)=C1\C(=O)C(C)N(C)C1=O (configuration not stated) | inactive | inactive | – | – | – | –
CCCCCCCC(C)CCC/C(O)=C1\C(=O)C(C)N(C)C1=O (configuration not stated) [MELOPHLIN C] | inactive | inactive | 36.6 µg/mL (≈ 113 µM) | Active | Active | Active
CCCCCCCCCCCCC/C(O)=C1\C(=O)CN(C)C1=O [MELOPHLIN G] | inactive | inactive | 48.8 µg/mL (≈ 151 µM) | – | – | –
CC(C)CCCCCCCCCCCC/C(O)=C1\C(=O)CN(C)C1=O | inactive | inactive | – | – | – | –
CC(C)CCCCCCCCCCC/C(O)=C1\C(=O)CN(C)C1=O | inactive | inactive | – | – | – | –
